# Screens (PubChem BioAssay)
# Most compounds without a hit are left out; they make up all but 3.5% or so of the library.
# MrgX1 antagonist: antagonists of human MrgX1 receptor, primary screen, HEK293 cells, Fluo-4 calcium flux; B-score at 10 µM; actives 1.3% (n = 310,000); BAM8-22 antagonism; stronger effect = lower value; Mas-related G-protein coupled receptor member X1 (Homo sapiens), Q96LB2; AID 588676, 2011;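 active means calcium-response B-score plate-corrected more than 3 library SD below zero, starting fluorescence within 5 deviations, no agonist response on first addition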;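 further: peak minus trough fluorescence over baseline after final BAM8-22 challenge near maximal dose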
# Target sequence (Q96LB2 whole entry, looked up): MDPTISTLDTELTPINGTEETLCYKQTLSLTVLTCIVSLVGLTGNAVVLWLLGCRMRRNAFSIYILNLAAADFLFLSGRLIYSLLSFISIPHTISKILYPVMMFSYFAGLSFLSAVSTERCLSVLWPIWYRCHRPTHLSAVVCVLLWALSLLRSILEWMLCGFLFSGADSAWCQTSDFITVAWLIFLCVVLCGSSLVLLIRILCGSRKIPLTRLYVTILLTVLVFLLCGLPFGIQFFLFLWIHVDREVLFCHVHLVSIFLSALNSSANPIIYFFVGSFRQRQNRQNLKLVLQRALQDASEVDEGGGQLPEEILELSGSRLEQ
# MrgX1 PAM: positive allosteric modulators of MrgX1, primary screen, HEK293 cells, Fluo-4 calcium flux; Mas-related G-protein coupled receptor member X1 (Homo sapiens), Q96LB2; FDSS; stronger effect = higher value; B-score at 10 µM; actives 0.63% (n = 310,000); AID 588675, 2011;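 active means plate-corrected calcium response at least 3 library SD above typical, normal starting fluorescence, not activating the receptor alone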;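 further: compound read alongside a low EC10 to EC30 dose of BAM8-22 agonist; peak minus trough fluorescence over baseline measured at the second addition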
# RGS4 block: RGS4 inhibitors, primary screen, cell-based, HEK293 M3R inducible RGS4, calcium flux. Regulator of G-protein signaling 4 (Homo sapiens), P49798. Fluo-4 calcium flux; stronger effect = higher value; triggered by carbachol at its EC20. B-score at 10 µM. actives 0.45% (n = 310,000);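 active means B-score, a plate-corrected calcium signal, over three deviations above library mean, with baseline fluorescence within five deviations of library mean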;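 further: RGS4 expression induced by doxycycline in cells with stable M3 receptor; B-score is computed from the integrated fluorescence ratio over baseline after carbachol; higher B-score means a larger calcium signal and so more RGS4 inhibition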
# Target sequence (P49798 whole entry, looked up): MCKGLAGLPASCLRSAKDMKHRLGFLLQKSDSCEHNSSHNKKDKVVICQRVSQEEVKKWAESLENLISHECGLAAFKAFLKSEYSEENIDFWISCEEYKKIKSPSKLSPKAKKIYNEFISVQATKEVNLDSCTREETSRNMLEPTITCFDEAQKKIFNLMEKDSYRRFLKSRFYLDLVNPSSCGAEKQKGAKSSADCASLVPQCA
# MrgX1 ag: agonists of human MrgX1 receptor, primary screen, HEK293 cells, Fluo-4 calcium flux; Mas-related G-protein coupled receptor member X1 (Homo sapiens), Q96LB2; Fluo-4 calcium fluorescence, agonist mode; stronger effect = higher value; B-score at 10 µM; actives 0.44% (n = 310,000); AID 588627, 2011;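 active means calcium response B-score plate-corrected fluorescence ratio at least 3 library SD, with starting fluorescence B-score inside 5 SD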
#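 System: HEK293 cells stably expressing human MrgX1 receptor; Dosing: test compound in the initial addition of three; Schedule: overnight plating, then 30 min 37 °C plus 30 min room-temperature dye loading; Detection: kinetic calcium dye fluorescence, Fluo-4 NW; Controls: per-plate positive and negative controls for Z′ factor.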
# RGS4 act: RGS4 potentiators or activators, primary screen, cell-based, HEK293 M3R inducible RGS4, calcium flux. carbachol calcium flux Fluo4; stronger effect = lower value. B-score at 10 µM. actives 0.92% (n = 310,000). AID 463111, 2010;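 active means B-score of the integrated calcium signal more than 4 SD below the library mean, with starting fluorescence not abnormally high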;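 further: negative B-score means reduced calcium response which marks RGS4 activation or potentiation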
#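 Reagent: ECmax carbachol challenge; Test system: M3R-expressing HEK293 line, RGS4 induced by doxycycline; Schedule: overnight RGS4 induction, 30 min dye load 37 °C, 20 min compound RT; Detection: calcium dye Fluo4 fluorescence; Read-out: Agonist-evoked peak-minus-minimum fluorescence over baseline, integrated ratio, B score.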
# MrgX1 ag reconf: MrgX1 receptor agonists, duplicate retest, confirmation, HEK293 cells, Fluo-4 calcium flux | shares compounds with MrgX1 ag | Fluo-4 calcium fluorescence, FDSS | activation, % at 10 µM | actives 78% (n = 600) | AID 602412, 2012;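 active means calcium signal rise, corrected for plate position, at least 3 library SD high, with starting brightness within 5 such deviations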
# MrgX1 allo conf: MrgX1 positive allosteric modulators, duplicate retest, confirmation, HEK293 cells, Fluo-4 calcium flux | AID 602413, 2012 | shares compounds with MrgX1 PAM | actives 13% (n = 1,200) | Fluo-4 calcium fluorescence, FDSS | activation (ratio percentage), % at 10 µM;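 active means ratio at least 3 SD above the weak peptide control, stable starting fluorescence, no direct agonism earlier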;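 further: compound followed by low BAM8-22 agonist challenge near EC20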
# HEK293 Ca flux: nonspecific calcium signal in parental HEK293, confirmation, counter-screen for MrgX1 antagonist project, parental HEK293 cells, Fluo-4 calcium flux; fluorescence ratio F(max-min)/F0 at 10 µM; actives 2% (n = 4,000); Fluo-4 calcium fluorescence, FDSS; shares compounds with MrgX1 antagonist; AID 624111, 2012;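 active means duplicate-averaged calcium fluorescence ratio at least three times the standard deviation of buffer wells, a nonspecific response in parental cells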
# HEK293 Ca counter: calcium response in parental HEK293 cells, primary screen, counter-screen for MrgX1 allosteric activator project, cell-based, Fluo-4 calcium flux, duplicate; Fluo-4 fluorescence ratio; stronger effect = higher value; fluorescence ratio F(max-min)/F0 at 10 µM; actives 0.4% (n = 4,000); shares compounds with MrgX1 antagonist;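 active means calcium fluorescence ratio, averaged over duplicates, at least 3 SD of the buffer-well ratio, meaning a nonspecific response in receptor-free cells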;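 further: untransfected parental HEK293 lacking MrgX1 used as counterscreen for MrgX1 allosteric activators; fluorescence change taken during the second addition on a kinetic imager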
# HEK293 Ca cntr2: calcium response in parental HEK293 cells, primary screen, counter-screen for MrgX1 agonist project, cell-based, Fluo-4 calcium flux, duplicate, agonist mode | fluorescence ratio F(max-min)/F0 at 10 µM | Fluo-4 calcium fluorescence (FDSS); stronger effect = higher value | shares compounds with MrgX1 antagonist | AID 624115, 2012 | actives 8.7% (n = 4,000);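 active means calcium fluorescence ratio at least three times the spread of buffer wells, meaning a non-specific response in parental cells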
# An asterisk follows results filed as active; i = inactive; nt = no result given.
SMILES,MrgX1 antagonist,MrgX1 PAM,RGS4 block,MrgX1 ag,RGS4 act,MrgX1 allo conf,HEK293 Ca flux,HEK293 Ca counter,HEK293 Ca cntr2,others
CCCN1CCC(NC(=O)Cc2cccc(C)c2)CC1,i,i,i,i,i,nt,nt,nt,nt,
Cc1ccccc1C(=O)NC1CCN(C(=O)Nc2ccc(F)cc2)CC1,i,i,i,i,i,nt,nt,nt,nt,
CCOc1ccc(OCc2ccc(C(=O)N/N=C(\C)c3ccccn3)cc2)cc1,i,i,i,i,i,nt,nt,nt,nt,
C/C(=N\NC(=O)c1ccc(Cl)c(S(=O)(=O)Nc2ccccc2Cl)c1)c1ccncc1,i,21*,i,i,i,i,i,i,i,
O=S(=O)(NC(=S)NC1CCCCC1)c1ccc(Cl)cc1,i,17*,i,i,i,23%*,i,i,i,
CCCN(CC(=O)Nc1ccccc1C)C(=O)COc1c(Cl)cccc1Cl,i,i,i,i,i,nt,nt,nt,nt,
COc1ccccc1C(O)(c1ccccc1)C(CN1CCOCC1)c1ccccc1 (centres undefined),i,9.1*,i,i,i,i,i,i,i,
Nc1cc(Cl)ccc1Oc1ccc2ccccc2c1,i,i,i,i,i,nt,nt,nt,nt,
CCOC(=O)C(C)On1c(-n2nc(C)cc2C)nc2ccccc2c1=O (centres undefined),i,i,i,i,i,nt,nt,nt,nt,
Cc1ccc(-c2nc3ccc([N+](=O)[O-])cc3[nH]2)cc1,i,i,i,i,i,nt,nt,nt,nt,
Cc1cc(C)c2c(=O)n(CC(=O)NC3CCCC3)sc2n1,i,i,i,29*,i,nt,i,i,i,MrgX1 ag reconf=183%*
O=C(c1ccc(Cl)c(S(=O)(=O)N2CCCC2)c1)N1CCN(c2ccccc2)CC1,i,i,i,i,i,nt,nt,nt,nt,
O=C1NC(c2ccccc2OC(F)F)Oc2ccccc21 (centres undefined),i,i,i,i,i,nt,nt,nt,nt,
COc1cc(/C=C2\SC(=Nc3ccccc3)NC2=O)cc(Cl)c1O,i,i,i,84*,i,nt,0.39*,i,139*,MrgX1 ag reconf=i
FC(F)(F)c1cc(N2CCN(Cc3ccccc3)CC2)c2ccccc2n1,i,i,i,i,i,nt,nt,nt,nt,
Cn1c(-c2ccccc2)c(CCO)c2ccccc21,i,i,i,43*,i,nt,i,i,i,MrgX1 ag reconf=184%*
Nc1ccc(-c2nnnn2-c2ccc(N)cc2)cc1,i,i,i,i,i,nt,nt,nt,nt,
O=C(CNC(=O)c1cccs1)OCC(=O)c1ccccc1,i,i,i,i,i,nt,nt,nt,nt,
Cc1ccc(S(=O)(=O)CCC(=O)OCC(=O)c2cc(C)ccc2C)cc1,i,i,i,i,i,nt,nt,nt,nt,
CSc1nsc2nc(=O)c(/C=C3\C=Nc4ccccc43)c(N)n12,i,57*,i,i,i,15%*,i,i,i,
CC(C)(C)Nc1ncnc2c1cnn2-c1ccccc1,i,7.7*,i,i,i,i,i,i,i,
CC1=CSC2=NC(=O)/C(=C\c3cccn3-c3ccc([N+](=O)[O-])cc3)C(=N)N12,i,26*,i,i,i,24%*,i,i,i,
COc1ccc(OC)c(N2C(=O)c3cccnc3C2=O)c1,i,i,i,i,i,nt,nt,nt,nt,
COc1ccc(N2CCN(C(=O)CN(c3cccc(Br)c3)S(C)(=O)=O)CC2)cc1,i,18*,i,i,i,16%*,i,i,i,
Cc1n[nH]c(C)c1Cc1c(F)cccc1Cl,i,25*,i,i,i,16%*,i,i,i,
SMILES,MrgX1 antagonist,MrgX1 PAM,RGS4 block,MrgX1 ag,RGS4 act,MrgX1 allo conf,HEK293 Ca flux,HEK293 Ca counter,HEK293 Ca cntr2,others
COC(=O)C(C)Sc1nc2c(c(=O)n(C)c(=O)n2C)n1CCC(C)C (centres undefined),i,i,i,i,i,nt,nt,nt,nt,
Cc1nc(-c2ccc(NC(=O)C3CC3)cc2)cs1,i,i,i,i,i,nt,nt,nt,nt,
O=C(COC(=O)c1ccc(NS(=O)(=O)c2ccc(Br)s2)cc1)NC1CCCC1,i,19*,i,i,i,i,i,i,i,
COc1ccc(Cl)cc1N(CC(=O)Nc1cccc(SC)c1)S(C)(=O)=O,i,8.3*,i,i,i,i,i,i,i,
CCc1nc2c(c(=O)c3ccccc3n2C)c(=O)n1C1CCCCCC1,i,i,i,117*,i,nt,i,i,97*,MrgX1 ag reconf=481%*
CCOC(=O)COc1cccc2c(=O)n(CC(=O)N3CCCCC3)ccc12,i,i,i,i,i,nt,nt,nt,nt,
Cc1cccc(CCNS(=O)(=O)c2ccc3c(c2)NC(=O)C(C)S3)c1 (centres undefined),i,i,i,i,i,nt,nt,nt,nt,
CN(C)c1ccc(/C=C(/C(=O)c2ccc(Cl)cc2Cl)n2cncn2)cc1,i,i,i,77*,i,nt,0.33*,i,i,MrgX1 ag reconf=i
CCCn1c(=O)c2sccc2n2c(CCCC(=O)NCC3CCCO3)nnc12 (centres undefined),i,i,i,i,i,nt,nt,nt,nt,
CC1CCCN(CCCNC(=O)c2ccc3c(c2)N(Cc2ccccc2F)C(=O)c2ccccc2S3(=O)=O)C1 (centres undefined),i,i,i,i,i,nt,nt,nt,nt,
COc1ccc2c(c1)nc(N)n2Cc1ccccc1,i,i,i,49*,i,nt,i,i,i,MrgX1 ag reconf=233%*
COc1ccc(-c2[nH]ncc2-c2ccc(Cl)cc2)c(O)c1,i,6.7*,i,i,i,27%*,i,i,i,
